In assay [1] the target is T1, 5-hydroxytryptamine receptor 2C (Homo sapiens, UniProt P28335).
T1 sequence (P28335 whole entry): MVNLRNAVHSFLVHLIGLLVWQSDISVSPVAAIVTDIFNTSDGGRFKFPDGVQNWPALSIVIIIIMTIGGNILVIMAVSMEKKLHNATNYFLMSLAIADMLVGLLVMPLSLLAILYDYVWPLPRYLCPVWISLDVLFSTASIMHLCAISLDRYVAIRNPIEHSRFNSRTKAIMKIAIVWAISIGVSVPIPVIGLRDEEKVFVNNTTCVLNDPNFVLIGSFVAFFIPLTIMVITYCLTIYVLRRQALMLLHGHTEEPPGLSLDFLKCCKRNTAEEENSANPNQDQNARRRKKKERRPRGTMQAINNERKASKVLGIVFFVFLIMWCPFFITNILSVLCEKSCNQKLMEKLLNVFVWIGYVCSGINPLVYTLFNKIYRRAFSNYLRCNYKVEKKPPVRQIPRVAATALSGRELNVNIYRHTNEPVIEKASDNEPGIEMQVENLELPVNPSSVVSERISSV
Kind of assay: Agonist activity at human 5HT2C receptor expressed in HEK293 cells assessed as induction of intracellular calcium release measured for 90 secs by fluorescence assay. It counts as functional, cell-based. Conditions: read-out: EC50.

For assay [2], the system named is Mus musculus. Kind of assay: Procognitive effect in C57Bl/6J mouse assessed as number of novel arm entries at 0.43 mg/kg, po administered 30 mins prior to acquisition trial measured after 24 hrs by Y-maze test. The format is functional. A digest of the protocol:
(§1)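 Male C57Bl/6J mice aged 8 weeks, two-trial place recognition Y-maze. 3 min acquisition with two arms open; 24 h ITI; 3 min retention with all three arms open. Drug given po 30 min before acquisition, vehicle 10% HP-βCD. SB242084 2.1 mg/kg co-administered where stated; doses as free base. Readouts are % distance, arm entries and time in each arm. Familiar arms pooled; one-way ANOVA.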

Assay [3] has as its system Mus musculus. As to the kind of experiment: Procognitive effect in C57Bl/6J mouse assessed as distance traveled in the novel arm at 0.43 mg/kg, po administered 30 mins prior to acquisition trial measured after 24 hrs by Y-maze test (reference value: 37 +/- 5.8%). It counts as functional. The essentials:
as §1

The target in assay [4] is T2, 5-hydroxytryptamine receptor 2C (Rattus norvegicus, UniProt P08909).
T2 sequence (P08909 whole entry): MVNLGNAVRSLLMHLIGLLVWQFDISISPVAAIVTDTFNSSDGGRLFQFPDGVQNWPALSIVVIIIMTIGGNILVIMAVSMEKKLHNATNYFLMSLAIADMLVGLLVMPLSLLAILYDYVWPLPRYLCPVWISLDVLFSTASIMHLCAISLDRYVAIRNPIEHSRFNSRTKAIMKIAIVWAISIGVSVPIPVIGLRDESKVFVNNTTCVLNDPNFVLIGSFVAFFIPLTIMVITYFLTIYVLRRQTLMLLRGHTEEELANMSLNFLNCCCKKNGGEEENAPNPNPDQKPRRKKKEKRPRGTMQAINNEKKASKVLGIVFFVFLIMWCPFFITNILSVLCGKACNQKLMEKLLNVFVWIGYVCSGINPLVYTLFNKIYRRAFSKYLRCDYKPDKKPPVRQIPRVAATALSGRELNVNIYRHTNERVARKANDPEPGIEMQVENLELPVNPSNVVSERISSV
Kind of assay: (§2) Displacement of [125I]-N-(p-I-Bn)-THAZ from 5HT2C receptor in rat cerebral cortex membrane after 1 hr by scintillation counting analysis. The format is cell membranes.

In assay [5] the target is T3, 5-hydroxytryptamine receptor 2C (Rattus norvegicus) (UniProt P08909).
T3 sequence (whole entry): T2 sequence (P08909 whole entry)
Described as §2. It counts as cell membranes.

Assay [6] concerns Mus musculus. As to the kind of experiment: Procognitive effect in C57Bl/6J mouse assessed as time spent in novel arm at 0.43 mg/kg, po administered 30 mins prior to acquisition trial measured after 24 hrs by Y-maze test. The format is functional. A digest of the protocol:
as §1

For assay [7], the target named is T4, 5-hydroxytryptamine receptor 2A (Homo sapiens, UniProt P28223). Kind of assay: Agonist activity at human 5HT2A receptor expressed in HEK293 cells assessed as induction of intracellular calcium release measured for 90 secs by fluorescence assay. The format is functional, cell-based. Conditions: read-out: EC50.
The target of assay [8] is T1, 5-hydroxytryptamine receptor 2C. Kind of assay: Agonist activity at human 5HT2C receptor expressed in HEK293 cells assessed as accumulation of IP1 incubated for 1 hr at 37 degC followed by 15 mins at RT by TR-FRET assay. The format is functional, cell-based.
Assay [9] has as its target T3, 5-hydroxytryptamine receptor 2C (Rattus norvegicus). As to the kind of experiment: Displacement of [125I]-N-(p-I-Bn)-THAZ from 5HT2C receptor in rat midbrain membrane after 1 hr by scintillation counting analysis. The format is cell membranes.
Assay [10] concerns Mus musculus. Kind of assay: Procognitive effect in C57Bl/6J mouse assessed as distance traveled in the familiar arm at 0.43 mg/kg, po administered 30 mins prior to acquisition trial measured after 24 hrs by Y-maze test (Rvb =31.5 +/- 2.9%). It counts as functional. A digest of the protocol:
as §1

For assay [11], the target named is T1, 5-hydroxytryptamine receptor 2C. Kind of assay: Displacement of [3H]mesulergine from human 5HT2C receptor expressed in tsA201 cell membranes after 1 hr by scintillation counting analysis.
The target of assay [12] is T4, 5-hydroxytryptamine receptor 2A. Kind of assay: Agonist activity at human 5HT2A receptor expressed in HEK293 cells assessed as induction of intracellular calcium release by fluorescence assay relative to 5HT. The format is functional, cell-based. A digest of the protocol: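 Stable polyclonal 5-HT2A or 5-HT2C HEK293 cells seeded on poly-D-lysine plates (6 × 10⁴ cells/well). Next day loaded with Fluo-4/AM for 1 h at 37 °C in HBSS/20 mM HEPES/1 mM CaCl₂/1 mM MgCl₂/2.5 mM probenecid, pH 7.4. Fluorescence (485 ex/525 em) recorded before and up to 90 s after agonist. Response relative to 5-HT on the same plate. Duplicate, at least three times.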

For assay [13] the target is unchanged. As to the kind of experiment: Agonist activity at human 5HT2A receptor expressed in HEK293 cells assessed as accumulation of IP1 incubated for 1 hr at 37 degC followed by 15 mins at RT by TR-FRET assay. It counts as functional, cell-based.
Assay [14] is filed under the species Homo sapiens. Kind of assay: Selectivity ratio of EC50 for human 5HT2A receptor to EC50 for M1 muscarinic receptor (unknown origin) by FLIPR assay.
The target of assay [15] is T4, 5-hydroxytryptamine receptor 2A. As to the kind of experiment: Ratio of EC50 for human 5HT2A receptor by calcium fiux-based fluorescence assay to EC50 for 5HT2A by IP1 accumulation-based TR-FRET assay. It counts as functional.
The subject of assay [16] is Mus musculus. As to the kind of experiment: Procognitive effect in C57Bl/6J mouse assessed as number of familiar arm entry at 0.43 mg/kg, po administered 30 mins prior to acquisition trial measured after 24 hrs in presence of SB242084. It counts as functional. The essentials: as §1
For assay [17], the species on record is Homo sapiens. As to the kind of experiment: Selectivity ratio of EC50 for human 5HT2C receptor to EC50 for M1 muscarinic receptor (unknown origin) by FLIPR assay.
Assay [18] deals with T5, 5-hydroxytryptamine receptor 2C (Homo sapiens) (UniProt P28335).
T5 sequence (whole entry): T1 sequence (P28335 whole entry)
Kind of assay: Agonist activity at human 5HT2C receptor expressed in HEK293 cells assessed as accumulation of IP1 incubated for 1 hr at 37 degC followed by 15 mins at RT by TR-FRET assay relative to 5HT. The format is functional, cell-based. A digest of the protocol: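 Polyclonal HEK293 lines stably expressing human 5-HT2A (variant 1) or 5-HT2C (INI isoform), detached and suspended at 1 × 10⁷ cells/mL in HBSS with 20 mM HEPES, 1 mM CaCl₂, 1 mM MgCl₂, pH 7.4. Ligands in buffer with 40 mM LiCl. Incubated 1 h at 37 °C, then 15 min RT. IP1 read by HTRF 665/615 ratio. Triplicate, at least four times.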

Calls of active or inactive are those of the source. The rule behind the calls is not given here.

T4 sequence (P28223 whole entry): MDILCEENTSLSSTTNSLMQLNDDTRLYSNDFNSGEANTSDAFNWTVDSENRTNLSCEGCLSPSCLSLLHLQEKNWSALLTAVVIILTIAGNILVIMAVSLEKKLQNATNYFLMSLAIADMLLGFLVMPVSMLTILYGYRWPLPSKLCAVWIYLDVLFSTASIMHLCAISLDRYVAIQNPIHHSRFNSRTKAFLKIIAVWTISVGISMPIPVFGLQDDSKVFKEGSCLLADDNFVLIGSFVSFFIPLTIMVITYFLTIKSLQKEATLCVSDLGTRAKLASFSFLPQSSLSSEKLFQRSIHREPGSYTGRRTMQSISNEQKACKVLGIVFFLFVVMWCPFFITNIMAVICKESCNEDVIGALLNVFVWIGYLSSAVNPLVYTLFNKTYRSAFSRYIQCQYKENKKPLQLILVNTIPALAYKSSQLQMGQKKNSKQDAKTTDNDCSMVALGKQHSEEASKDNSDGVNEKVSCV

Turning to `O=c1c2c(on1Cc1ccccc1)CCNCC2`, the EC50 in assay [1] came to 420 nM; in assay [7], 550 nM; in assay [8] it was 1700 nM; in assay [13] it was 2400 nM. Also, the Activity with Mus musculus [2] is 38.5%; in the assay on Mus musculus [3] it was 40.4%; in assay [5], “Dose-dependent effect”; in the assay on Mus musculus [6], 38.8%; with Mus musculus [10] it was 29.8%; in the assay on Mus musculus [16], 33.6%. The Ki in [4] is 724 nM; in [11], 2300 nM. Also, the outcome in assay [9] was inactive. The Emax was 80% in assay [12] and 92% in assay [18]. For the same compound, the figures for the Ratio EC50 (in the assay listed under Homo sapiens [14]; in [15]; in the assay listed under Homo sapiens [17]) were 20, 2 and 20, respectively.

(Values after ChEMBL document CHEMBL2331121, “Design, synthesis, and pharmacological characterization of N- and O-substituted 5,6,7,8-tetrahydro-4H-isoxazolo[4,5-d]azepin-3-ol analogues: novel 5-HT(2A)/5-HT(2C) receptor agonists with pro-cognitive properties” (J Med Chem, 2013).)
